Data on 14 molecules can be found in ChEMBL document CHEMBL3352339, “Implications of N-capped urea/thiourea and C-capped 3-(1-piperazinyl)-1,2-benzisothiazole with bridging Gly-Val/Phe-Gly-Val-Pro as therapeutic targets” (Eur J Med Chem, 2014).

Each structure is given as a SMILES string. pIC50: −log10 of the molar value. Starred links: 1 amine or outer side, 2 acyl side, 3 side chain; linkers in the order of their positions; H or OH if unused. Residues, ends and D or L forms follow the SMILES beside them. *: point of attachment. Thiocarbamoyl(4-MeOPh) = COc1ccc(NC(=S)*)cc1; NH(4-MeO-phenyl) = COc1ccc(N*)cc1; X1 = c1ccc2c(N3CCN(*)CC3)nsc2c1; NH(3-MeOPh) = COc1cccc(N*)c1; X4 = COc1cccc(NC(=S)*)c1; X5 = COc1ccccc1NC(=S)*; Boc = CC(C)(C)OC(=O)*; CO = O=C([*:1])[*:2]; X6 = Fc1cccc(N*)c1; X3 = COc1ccccc1N*

In data set [1] the test system is Aspergillus niger. Nature of the data set: Antifungal activity against Aspergillus niger at 50 ug/mL incubated for 3 days by agar well diffusion method. In kind it is functional. As to conditions: 72 h, read-out: IZ; call rule not given here. Summed up: (§1)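 Fungal growth inhibition measured by agar well diffusion, with bavistin as the reference. Records the mean inhibition-zone diameter (mm) around each well.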
For orientation: A growth-free zone around the sample is the usual read-out of agar diffusion tests.

The nature of data set [2]: Inhibition of sheep stomach parietal cells gastric H+/K+-ATPase activity assessed as reduction in inorganic phosphorus production by Fiske Subbarow's method. The conditions noted are these: for pIC50: read-out: IC50. Format: tissue-based, Ovis aries. An outline of the steps:
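Inhibition of purified H+/K+-ATPase, with omeprazole as the reference. IC50 is the mean of triplicate runs.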

Data set [3] has as its system Fusarium verticillioides. Kind of data set: Antifungal activity against Fusarium moniliforme at 50 ug/mL incubated for 3 days by agar well diffusion method. In kind it is functional. The conditions noted are these: 72 h, read-out: IZ. Summed up:
as §1

A short description of data set [4]: Antiglycation activity using bovine serum albumin incubated at 37 degC for 7 days by spectrofluorimetry. In kind it is physicochemical. An outline of the steps:
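Glycation of bovine serum albumin, with rutin as the reference standard. IC50 values are averages of triplicate runs.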

Data set [5] concerns the target Urease (Canavalia ensiformis, UniProt P07374). Nature of the data set: Inhibition of jack bean urease assessed as reduction in ammonia production incubated at 30 degC for 15 mins by indophenol method. Summed up:
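Inhibition of jack bean urease, with thiourea as the reference standard. IC50 values are the average of triplicate runs.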

Data set [6] deals with Fusarium oxysporum. Kind of data set: Antifungal activity against Fusarium oxysporum at 50 ug/mL incubated for 3 days by agar well diffusion method. In kind it is functional. The conditions noted are these: 72 h, read-out: IZ. Summed up: as §1
Data set [7] deals with Escherichia coli. Nature of the data set: Antibacterial activity against Escherichia coli at 50 ug/mL incubated for 24 hrs by agar well diffusion method. Format: functional. As to conditions: read-out: IZ. An outline of the steps:
(§2)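 Agar well diffusion against the bacterial isolate, with streptomycin as the reference drug. Read-out is the average diameter (mm) of the growth-inhibition zone around the well.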

Data set [8] deals with Xanthomonas oryzae. Kind of data set: Antibacterial activity against Xanthomonas oryzae at 50 ug/mL incubated for 24 hrs by agar well diffusion method. The conditions noted are these: read-out: IZ. Format: functional.
Data set [9] deals with Aspergillus flavus. Nature of the data set: Antifungal activity against Aspergillus flavus at 50 ug/mL incubated for 3 days by agar well diffusion method. In kind it is functional. As to conditions: 72 h, read-out: IZ. Summed up: as §1
Data set [10] deals with Staphylococcus. Nature of the data set: Antibacterial activity against Coagulase positive Staphylococcus at 50 ug/mL incubated for 24 hrs by agar well diffusion method. In kind it is functional. The conditions noted are these: read-out: IZ. An outline of the steps: as §2

For orientation: pIC50 means −log10 of the IC50, conventionally taken in molar units.

Urease, sequence (P07374 whole entry): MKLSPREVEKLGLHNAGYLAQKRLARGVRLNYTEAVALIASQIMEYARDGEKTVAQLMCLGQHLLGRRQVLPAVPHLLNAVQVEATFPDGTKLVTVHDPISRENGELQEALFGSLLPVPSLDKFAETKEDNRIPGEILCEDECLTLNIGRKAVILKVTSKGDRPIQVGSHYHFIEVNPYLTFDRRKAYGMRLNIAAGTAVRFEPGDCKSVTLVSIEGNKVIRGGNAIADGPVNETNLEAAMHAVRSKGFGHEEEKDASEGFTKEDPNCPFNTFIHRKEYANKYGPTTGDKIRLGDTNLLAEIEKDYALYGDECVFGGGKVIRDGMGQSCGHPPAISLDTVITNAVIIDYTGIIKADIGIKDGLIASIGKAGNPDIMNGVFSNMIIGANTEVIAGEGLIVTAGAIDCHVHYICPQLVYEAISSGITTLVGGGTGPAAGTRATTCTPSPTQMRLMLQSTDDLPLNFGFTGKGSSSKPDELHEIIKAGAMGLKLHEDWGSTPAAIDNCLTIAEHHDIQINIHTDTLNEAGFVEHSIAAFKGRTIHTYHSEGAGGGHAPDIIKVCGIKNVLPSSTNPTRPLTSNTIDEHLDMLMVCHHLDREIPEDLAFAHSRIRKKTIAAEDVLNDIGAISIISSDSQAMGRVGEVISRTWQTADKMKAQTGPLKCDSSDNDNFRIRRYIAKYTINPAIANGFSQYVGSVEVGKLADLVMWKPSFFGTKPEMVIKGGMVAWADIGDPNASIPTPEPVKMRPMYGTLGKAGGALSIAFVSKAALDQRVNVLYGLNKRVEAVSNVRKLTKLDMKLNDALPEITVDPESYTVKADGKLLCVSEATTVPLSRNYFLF

As to `COc1cccc(NC(=O)NCC(=O)N[C@@H](Cc2ccccc2)C(=O)NCC(=O)N[C@H](C(=O)N2CCC[C@H]2C(=O)N2CCN(c3nsc4ccccc34)CC2)C(C)C)c1` ({NH(3-MeOPh)-CO}-GFGVP-X1), the zone of inhibition at 50 µg/mL was determined as 20 mm in data set [1]; 22 mm in [3]; 22 mm in data set [6]; 19 mm in data set [7]; 18 mm in [8]; 21 mm in data set [9]. The zone of inhibition at 50 µg/mL in [10] worked out at 20 mm. The negative logarithm of the IC50 (pIC50) in data set [2] was 4.32; in [4], 4.64; in [5], 4.64.

Turning to `COc1ccccc1NC(=S)NCC(=O)N[C@@H](Cc1ccccc1)C(=O)NCC(=O)N[C@H](C(=O)N1CCC[C@H]1C(=O)N1CCN(c2nsc3ccccc23)CC1)C(C)C` (X5-GFGVP-X1), the zone of inhibition at 50 µg/mL stood at 24 mm in data set [1]; 26 mm in data set [3]; 24 mm in data set [6]; 24 mm in data set [7]; 22 mm in data set [8]; 25 mm in data set [9]. Moreover, the zone of inhibition at 50 µg/mL in data set [10] stood at 24 mm. The figures for the negative logarithm of the IC50 (pIC50) in data set [2], in [4] and in data set [5] were 4.34, 4.72 and 4.74, respectively.

In the case of `COc1ccc(NC(=S)NCC(=O)N[C@@H](Cc2ccccc2)C(=O)NCC(=O)N[C@H](C(=O)N2CCC[C@H]2C(=O)N2CCN(c3nsc4ccccc34)CC2)C(C)C)cc1` ({Thiocarbamoyl(4-MeOPh)}-GFGVP-X1), the zone of inhibition at 50 µg/mL in [1] was determined as 30 mm; in data set [3], 31 mm; in [6], 29 mm; in [7], 28 mm; in data set [8], 26 mm; in data set [9], 29 mm. Moreover, the zone of inhibition at 50 µg/mL in data set [10] was 28 mm. Besides, the negative logarithm of the IC50 (pIC50) in [2] was 4.47; in data set [4] it was 4.80; in data set [5] it was 4.82.

As to `CC(C)[C@H](NC(=O)CNC(=O)Nc1cccc(F)c1)C(=O)NCC(=O)N[C@H](C(=O)N1CCC[C@H]1C(=O)N1CCN(c2nsc3ccccc23)CC1)C(C)C` ({X6-CO}-GVGVP-X1), the zone of inhibition at 50 µg/mL in data set [1] was found to be 27 mm; in [3], 27 mm; in [6], 24 mm; in data set [7], 24 mm; in data set [8], 22 mm; in data set [9], 25 mm. In addition, the zone of inhibition at 50 µg/mL in data set [10] worked out at 23 mm. Also, the negative logarithm of the IC50 (pIC50) was 4.06 in [2], 4.28 in data set [4] and 4.36 in [5].

As to `COc1ccccc1NC(=S)NCC(=O)N[C@H](C(=O)NCC(=O)N[C@H](C(=O)N1CCC[C@H]1C(=O)N1CCN(c2nsc3ccccc23)CC1)C(C)C)C(C)C` (X5-GVGVP-X1), the zone of inhibition at 50 µg/mL was 20 mm in data set [1]; 23 mm in [3]; 22 mm in [6]; 21 mm in data set [7]; 19 mm in data set [8]; 22 mm in data set [9]. In addition, the zone of inhibition at 50 µg/mL in data set [10] came to 20 mm. For the same molecule, the negative-log IC50 (pIC50) in [2] is 4.40; in data set [4], 4.70; in data set [5], 4.70.

On to `COc1ccccc1NC(=O)NCC(=O)N[C@H](C(=O)NCC(=O)N[C@H](C(=O)N1CCC[C@H]1C(=O)N1CCN(c2nsc3ccccc23)CC1)C(C)C)C(C)C` ({X3-CO}-GVGVP-X1), for which the zone of inhibition at 50 µg/mL came out at 23 mm in data set [1]; 23 mm in [3]; 21 mm in data set [6]; 19 mm in data set [7]; 18 mm in data set [8]; 21 mm in [9]. Further, the zone of inhibition at 50 µg/mL in data set [10] worked out at 19 mm. The negative-log IC50 (pIC50) was 4.34 in data set [2], 4.62 in data set [4] and 4.66 in [5].

Turning to `COc1cccc(NC(=O)NCC(=O)N[C@H](C(=O)NCC(=O)N[C@H](C(=O)N2CCC[C@H]2C(=O)N2CCN(c3nsc4ccccc34)CC2)C(C)C)C(C)C)c1` ({NH(3-MeOPh)-CO}-GVGVP-X1), the zone of inhibition at 50 µg/mL in data set [1] came to 15 mm; in [3], 18 mm; in data set [6], 18 mm; in data set [7], 15 mm; in data set [8] it was 13 mm; in [9], 17 mm. Further, the zone of inhibition at 50 µg/mL in data set [10] came out at 14 mm. For the same molecule, the negative-log IC50 (pIC50) was 4.42 in data set [2], 4.60 in data set [4] and 4.60 in [5].

In data set [4], `C[C@@H]1O[C@@H](OC[C@H]2O[C@@H](Oc3c(-c4ccc(O)c(O)c4)oc4cc(O)cc(O)c4c3=O)[C@H](O)[C@@H](O)[C@@H]2O)[C@H](O)[C@H](O)[C@H]1O` [RUTIN] showed a pIC50 of 4.38.

Take `COc1ccc(NC(=O)NCC(=O)N[C@@H](Cc2ccccc2)C(=O)NCC(=O)N[C@H](C(=O)N2CCC[C@H]2C(=O)N2CCN(c3nsc4ccccc34)CC2)C(C)C)cc1` ({NH(4-MeO-phenyl)-CO}-GFGVP-X1): the zone of inhibition at 50 µg/mL was determined as 28 mm in data set [1]; 29 mm in data set [3]; 27 mm in data set [6]; 26 mm in data set [7]; 23 mm in [8]; 28 mm in [9]. Further, the zone of inhibition at 50 µg/mL in data set [10] came to 26 mm. In addition, the pIC50 in [2] is 4.42; in [4], 4.72; in [5] it was 4.77.

In the case of `CC(C)[C@H](NC(=O)CNC(=O)[C@H](Cc1ccccc1)NC(=O)CNC(=O)OC(C)(C)C)C(=O)N1CCC[C@H]1C(=O)N1CCN(c2nsc3ccccc23)CC1` (Boc-GFGVP-X1), the zone of inhibition at 50 µg/mL in [1] was found to be 6 mm; in data set [3] it was 7 mm; in [6], 7 mm; in data set [7] it was 8 mm; in [8] it was 7 mm; in [9] it was 7 mm. In [10], the zone of inhibition at 50 µg/mL amounted to 6 mm. The IC50 result in [2] is reported as “Not Active”. The negative-log IC50 (pIC50) in [4] was 3.63; in [5] it was 3.59.

For `CC(C)[C@H](NC(=O)CNC(=O)[C@H](Cc1ccccc1)NC(=O)CNC(=O)Nc1cccc(F)c1)C(=O)N1CCC[C@H]1C(=O)N1CCN(c2nsc3ccccc23)CC1` ({X6-CO}-GFGVP-X1), the zone of inhibition at 50 µg/mL in data set [1] stood at 30 mm; in data set [3], 31 mm; in data set [6] it was 29 mm; in data set [7], 28 mm; in data set [8], 26 mm; in [9], 29 mm. The zone of inhibition at 50 µg/mL in data set [10] stood at 29 mm. For the same molecule, the figures for the pIC50 in data set [2], in data set [4] and in [5] were 4.04, 4.30 and 4.37, respectively.

As for `COc1ccc(NC(=O)NCC(=O)N[C@H](C(=O)NCC(=O)N[C@H](C(=O)N2CCC[C@H]2C(=O)N2CCN(c3nsc4ccccc34)CC2)C(C)C)C(C)C)cc1` ({NH(4-MeO-phenyl)-CO}-GVGVP-X1), the zone of inhibition at 50 µg/mL stood at 24 mm in data set [1]; 24 mm in [3]; 28 mm in data set [6]; 23 mm in [7]; 22 mm in [8]; 26 mm in data set [9]. Besides, in data set [10], the zone of inhibition at 50 µg/mL came to 22 mm. In addition, the figures for the negative-log IC50 (pIC50) in data set [2], in data set [4] and in [5] were 4.47, 4.68 and 4.68, respectively.

As to `COc1cccc(NC(=S)NCC(=O)N[C@H](C(=O)NCC(=O)N[C@H](C(=O)N2CCC[C@H]2C(=O)N2CCN(c3nsc4ccccc34)CC2)C(C)C)C(C)C)c1` (X4-GVGVP-X1), the zone of inhibition at 50 µg/mL in [1] amounted to 16 mm; in data set [3] it was 19 mm; in [6], 19 mm; in [7], 17 mm; in [8], 16 mm; in [9], 18 mm. In addition, in [10], the zone of inhibition at 50 µg/mL stood at 18 mm. Further, the pIC50 was 4.44 in data set [2], 4.64 in data set [4] and 4.64 in data set [5].

With `COc1ccccc1NC(=O)NCC(=O)N[C@@H](Cc1ccccc1)C(=O)NCC(=O)N[C@H](C(=O)N1CCC[C@H]1C(=O)N1CCN(c2nsc3ccccc23)CC1)C(C)C` ({X3-CO}-GFGVP-X1), the zone of inhibition at 50 µg/mL in data set [1] came to 24 mm; in data set [3] it was 26 mm; in data set [6] it was 23 mm; in data set [7], 23 mm; in data set [8], 22 mm; in [9] it was 25 mm. Besides, the zone of inhibition at 50 µg/mL in [10] is 23 mm. For the same molecule, the pIC50 in data set [2] is 4.27; in data set [4], 4.66; in [5], 4.68.
